Activity calls are given as the source filed them. No cut-off for these calls is given here.
Legend:
[1] = Antifungal activity against Septoria nodorum at 25 ug/mL; type: functional
How it was run: (§1)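 In vitro antifungal screening assay against the named Septoria species, testing purified compounds at a single concentration of 25 µg/mL.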

Septoria = assay: Antifungal activity against Septoria tritici at 25 ug/mL; type: functional; how it was run: as §1

CNC(=O)O[C@H]1CC(=O)N([C@H]2O[C@@H](COC(C)=O)[C@H](OC(N)=O)[C@@H](O)[C@@H]2O)c2cc(cc(O)c2Cl)C/C(C)=C/C=C/[C@@H](OC)[C@@]2(O)C[C@H](OC(=O)N2)[C@@H](C)/C=C/1C
Activity [1]: inactive | Activity (Septoria): inactive

CNC(=O)O[C@H]1CC(=O)N([C@H]2O[C@@H](CO)[C@H](OC(N)=O)[C@@H](OC)[C@@H]2O)c2cc(cc(O)c2Cl)C/C(C)=C/C=C/[C@@H](OC)[C@@]2(O)C[C@H](OC(=O)N2)[C@@H](C)[C@H]2O[C@@]12C
Activity [1]: inactive | Activity (Septoria): inactive

CNC(=O)O[C@H]1CC(=O)N([C@H]2O[C@@H](CO)[C@H](O)[C@@H](OC)[C@@H]2O)c2cc(cc(O)c2Cl)C/C(C)=C/C=C/[C@@H](OC)[C@@]2(O)C[C@H](OC(=O)N2)[C@@H](C)[C@H]2O[C@@]12C
Activity [1]: inactive | Activity (Septoria): inactive

CNC(=O)O[C@H]1CC(=O)N([C@H]2O[C@@H](COC(C)=O)[C@H](OC(N)=O)[C@@H](OC)[C@@H]2O)c2cc(cc(O)c2Cl)C/C(C)=C/C=C/[C@@H](OC)[C@@]2(O)C[C@H](OC(=O)N2)[C@@H](C)/C=C/1C
Activity [1]: inactive | Activity (Septoria): inactive

CNC(=O)O[C@H]1CC(=O)N([C@H]2O[C@@H](COC(C)=O)[C@H](OC(N)=O)[C@@H](O)[C@@H]2O)c2cc(cc(O)c2Cl)C/C(C)=C/C=C/[C@@H](OC)[C@@]2(O)C[C@H](OC(=O)N2)[C@@H](C)[C@H]2O[C@@]12C
Activity [1]: inactive | Activity (Septoria): inactive

CNC(=O)O[C@H]1CC(=O)N([C@H]2O[C@@H](CO)[C@H](OC(N)=O)[C@@H](O)[C@@H]2O)c2cc(cc(O)c2Cl)C/C(C)=C/C=C/[C@@H](OC)[C@@]2(O)C[C@H](OC(=O)N2)[C@@H](C)[C@H]2O[C@@]12C
Activity [1]: inactive | Activity (Septoria): inactive

CNC(=O)O[C@H]1CC(=O)N([C@H]2O[C@@H](CO)[C@H](O)[C@@H](O)[C@@H]2O)c2cc(cc(O)c2Cl)C/C(C)=C/C=C/[C@@H](OC)[C@@]2(O)C[C@H](OC(=O)N2)[C@@H](C)[C@H]2O[C@@]12C
Activity [1]: inactive | Activity (Septoria): inactive

CNC(=O)O[C@H]1CC(=O)N([C@H]2O[C@@H](COC(C)=O)[C@H](OC(N)=O)[C@@H](OC)[C@@H]2O)c2cc(cc(O)c2Cl)C/C(C)=C/C=C/[C@@H](OC)[C@@]2(O)C[C@H](OC(=O)N2)[C@@H](C)[C@H]2O[C@@]12C
Activity [1]: inactive | Activity (Septoria): inactive
